Article PMC6766976 (Journal of Clinical Pharmacology, 2019)
Where two headings read alike, the source gives them in different places.

What was measured:
[1] = format: in vivo, human
[2] = Safety and tolerability assessments in the hepatic impairment study; format: in vivo, human; settings: Single 15-mg dose
Summary of the method: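 Open-label, single-dose study in subjects with mild or moderate hepatic impairment (Child-Pugh) and normal-function controls. Subjects were confined from the day before dosing and given the oral extended-release test compound after a 10-hour fast, then fasted 4 h post-dose. Adverse events, hematology, blood chemistry, vital signs, ECGs and physical exams were monitored. Treatment-emergent events were tabulated per hepatic group by MedDRA class and term.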

[3] = Over the range of IR and ER doses evaluated in clinical studies; cited from earlier work
[4] = cited from earlier work
[5] = system: cytochrome P450 (CYP) 3A; settings: cited from earlier work
[6] = cited from earlier work; remark: listed apart in the source
[7] = cited from earlier work; remark: listed apart in the source
[8] = system: plasma proteins; settings: ref data on file at AbbVie; cited from earlier work
[9] = cited from earlier work; remark: listed apart in the source
[10] = system: JAK 1; settings: cited from earlier work
[11] = system: JAK 2; settings: cited from earlier work
[12] = system: JAK 3; settings: cited from earlier work
[13] = system: Tyk2; settings: cited from earlier work
[14] = Moderate hepatic impairment (outlier excluded)
[15] = Subjects with mild and moderate hepatic impairment
[16] = IR formulation, relative to upadacitinib alone

For `CC[C@@H]1CN(C(=O)NCC(F)(F)F)C[C@@H]1c1cnc2cnc3[nH]ccc3n12` [upadacitinib], the “AUC lower compared with mean AUC in subjects with normal hepatic function” value ([1]; 1 subject in the moderate hepatic impairment group (excluded from analyses)) was “approximately 70%”, the “Plasma concentration at 120 hours” value ([1]; All subjects and all groups, lower limit of quantitation 0.05 ng/mL) was “below the assay limit of quantification” and the “AUC central value higher compared with normal hepatic function” value ([1]; Mild hepatic impairment) was 28%. The “Cmax central value compared with normal hepatic function” value ([1]; Mild hepatic impairment) was “similar”, the “β (terminal-phase elimination rate constant) versus normal hepatic function” value ([1]; Mild hepatic impairment, ANCOVA) was “no statistically significant difference” and the “AUC central value higher compared with normal hepatic function” value [1, 14] was 24%. The “Cmax central value higher compared with normal hepatic function” value [1, 14] was 43%, the “Increase in upadacitinib exposure, AUC” value [1, 15] was under 30% and the “Increase in upadacitinib exposure, Cmax” value [1, 15] was under 45%. The “Changes in vital signs or hematology measurements” value [2] was “No clinically significant changes”, the Tolerability ([2]; all subjects) was “well tolerated” and the “Plasma exposure dose and time dependence” value [3] was “approximately dose proportional and time independent”. For the same compound, the “Dose eliminated unchanged in urine” value ([4]; IR dose) was “Approximately 20%”, the “Dose eliminated in urine and feces as metabolites” value ([4]; ref data on file at AbbVie) was “approximately 30%” and the “Substrate status for cytochrome P450 (CYP) 3A” value ([5]; Evaluated in phase 1 drug-interaction study with ketoconazole) was “nonsensitive substrate”. For the same compound, the “Increase in plasma AUC with coadministration of ketoconazole” value [5, 16] was 75%, the “Increase in plasma Cmax with coadministration of ketoconazole” value [5, 16] was 70% and the “Increase in upadacitinib exposure with a high-fat meal” value [6] was “Approximately 20%”. The “AUC higher compared with normal renal function” value ([7]; Mild renal impairment) was 18%, the “Cmax compared with normal renal function” value ([7]; Mild, moderate and severe renal impairment) was “similar” and the “AUC higher compared with normal renal function” value ([7]; Moderate renal impairment) was 33%. The “AUC higher compared with normal renal function” value ([7]; Severe renal impairment) was 44%, the Plasma protein binding [8] was “not extensively bound to plasma proteins” and the “Impact of baseline AST, ALT and bilirubin on upadacitinib exposure” value ([9]; Phase 1 to 3 studies, healthy subjects and subjects with RA) was “no impact”. For the same compound, the “Correlation of CYP2D6 metabolic phenotype with upadacitinib clearance” value [9] was “not correlated”, the “Effect of age, weight, sex, race and ethnicity on upadacitinib exposure” value [9] was “no clinically relevant effect” and the “Inhibition of JAK 1” value [10] was “potently inhibits”. The “Potency against JAK 2 compared with JAK 1” value [11] was “less potent”, the “Potency against JAK 3 compared with JAK 1” value [12] was “less potent” and the “Potency against Tyk2 compared with JAK 1” value [13] was “less potent”.
